ChEMBL document CHEMBL1125497, “Synthesis and anticonvulsant activity of enaminones” (J Med Chem, 1992)

Assays:
[1] = Antiepileptic activity in male CF1 mice 0.5 hr after oral administration measured in maximum electroshock seizure(MES) test at a dose of 6 mg/kg (no. of animals treated /protected); activity value is 3/4; format: functional, Mus musculus
[2] = Antiepileptic activity in male CF1 mice 0.25 hr after oral administration measured in neurological toxicity (Tox) test at a dose of 10 mg/kg (no. of animals treated /protected); activity value is 0/4; format: functional, Mus musculus
[3] = Antiepileptic activity in male CF1 mice 4 hr after administration measured in maximum electroshock seizure(MES) test at a dose of 300 mg/kg (no. of animals treated /protected); activity value is 1/1; format: functional, Mus musculus
[4] = Antiepileptic activity in male CF1 mice 4 hr after oral administration measured in neurological toxicity (Tox) test at a dose of 10 mg/kg (no. of animals treated /protected); activity value is 0/4; format: functional, Mus musculus
[5] = Antiepileptic activity in male CF1 mice 30 min after administration measured in maximum electroshock seizure(MES) test at a dose of 100 mg/kg (no. of animals treated /protected); activity value is 3/3; format: functional, Mus musculus
[6] = Antiepileptic activity in male CF1 mice 1 hr after oral administration measured in maximum electroshock seizure(MES) test at a dose of 10 mg/kg; activity value is 4/4; format: functional, Mus musculus
[7] = Antiepileptic activity in male CF1 mice 0.50 hours after oral administration measured in neurological toxicity (Tox) test at a dose of 6 mg/kg (no. of animals treated /protected); activity value is 0/4; format: functional, Mus musculus
[8] = Antiepileptic activity in male CF1 mice 30 min after administration measured in neurological toxicity (Tox) test at a dose of 100 mg/kg (no. of animals treated /protected); activity value is 1/8; format: functional, Mus musculus
Rattus norvegicus [9] = assay: Average seizure score for the rat cornea 0.5 hr after peroral administration of 40 mg/kg of compound; format: functional; details: route oral
Summary of the method: (§1)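 Sprague-Dawley rats (85–95 g initial) were kindled with 4 s, 8 mA corneal stimulations (butacaine anesthesia) to 10 consecutive stage 5 seizures. After a vehicle shock and a 2-day shock-free period, test drug was given ip or po and a single shock applied at time of peak effect. Seizures were scored on a modified Racine 0–5 scale. ED50 is the dose reducing severity by 50% (Litchfield–Wilcoxon).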

Rattus norvegicus [10] = assay: Per oral dose (60 mg/Kg) reducing rat corneal kindling 0.5 hr after administration.; format: functional; summary of the method: as §1
[11] = Antiepileptic activity in male CF1 mice 0.5 hr after oral administration measured in maximum electroshock seizure(MES) test at a dose of 50 mg/kg (no. of animals treated /protected); activity value is 4/4; format: functional, Mus musculus
[12] = Time of peak anticonvulsant effect in CF1 MICE after ip administration.; format: functional, Mus musculus
Summary of the method: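 Male CF1 mice (ca. 24–34 g), compound in 0.5% methylcellulose suspension given ip or po; time (h) at which MES protection (against tonic hind limb extension) peaked was recorded and used for ED50 determination.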

[13] = Time of peak neurotoxic effect in CF1 MICE after ip administration.; format: ADME, organism-based; details: mouse, in vivo
Summary of the method: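 Male CF1 mice (ca. 24–34 g), compound ip in 0.5% methylcellulose suspension; neurological deficit assessed by rotorod test, time (h) of peak neurotoxic effect recorded for TD50 determination.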

[14] = Protective index was measured as TD50/ED50 in rat on oral administration; format: ADME, organism-based; details: in vivo, read-out: PI
[15] = Dose protecting 50% of the mice from tonic hind limb extension at the time of peak convulsant effect after po administration.; format: functional; details: Mus musculus, Hindlimb
Summary of the method: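 Phase II quantification in CF1 male mice (ca. 24–34 g), dosing ip or po in 0.5% methylcellulose suspension. ED50 is protection from tonic hind limb extension in MES. TD50 is rotorod neurotoxicity. Both were read at time of peak effect and derived by Litchfield–Wilcoxon with 95% confidence limits.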

SMILES	Activity [1]	Activity [2]	Activity [3]	Activity [4]	Activity [5]	Activity [6]	Activity [7]	Activity [8]	Average seizure score (Rattus norvegicus [9])	Reduction (Rattus norvegicus [10])	Activity [11]	TPE [12]	TPE [13]	selectivity ratio [14]	ED50 [15]
COC(=O)C1C(=O)C=C(Nc2ccc(Cl)cc2)CC1C (stereo not given)	3	0	1	0	3	4	0	1	2.6	–	–	–	–	–	–
COC(=O)C1C(=O)C=C(NCc2ccccc2)CC1C (stereo not given)	–	–	–	–	–	–	–	–	–	40%	4	0.5 h	0.25 h	18.7	162 mg/kg
